The text below walks through data of ChEMBL document CHEMBL2321761, “Discovery of novel dual inhibitors of the wild-type and the most prevalent drug-resistant mutant, S31N, of the M2 proton channel from influenza A virus” (J Med Chem, 2013).

The test system of the assay is Influenza A virus. Put plainly: Inhibition of Influenza A virus wild type M2 proton channel expressed in Xenopus laevis oocyte at 100 uM after 2 mins by two-electrode […] clamp assay. The essentials: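 Full-length AM2 (WT) was expressed in Xenopus oocyte membranes and recorded by two-electrode voltage clamp during low-pH activation. Percent inhibition was read after only 2 min of exposure, before equilibrium was reached. IC50 values from this read-out are apparent kinetic values, not equilibrium dissociation constants.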
Consider `Oc1ccc(CNC23CC4CC(CC(C4)C2)C3)c(Cl)c1`, for which the inhibition – broadly, the relative decrease from the control value, in per cent – is 78%. In turn, `O=[N+]([O-])c1ccc(CNC23CC4CC(CC(C4)C2)C3)cc1` gave an inhibition of 49%. Under `Oc1ccc(CNC23CC4CC(CC(C4)C2)C3)cc1` stands 67%. Under `Oc1ccc(CNC23CC4CC(CC(C4)C2)C3)cc1O` stands 44%; under `CS(=O)(=O)c1ccc(CNC23CC4CC(CC(C4)C2)C3)cc1`, 45%; under `COc1cc(O)ccc1CNC12CC3CC(CC(C3)C1)C2`, 0%.

With `c1ccc(CNC23CC4CC(CC(C4)C2)C3)nc1`, the inhibition was 12%.

Consider `c1cnn(-c2ccc(CNC34CC5CC(CC(C5)C3)C4)cc2)c1`, for which the inhibition stood at 4%. In the case of `OCc1ccc(CNC23CC4CC(CC(C4)C2)C3)cc1`, the inhibition was determined as 26%. The figure for `CC(C)(C)OC(=O)Nc1ccc(CNC23CC4CC(CC(C4)C2)C3)cc1` is 13%. `Oc1ccc(CNC23CC4CC(CC(C4)C2)C3)cc1Cl` yielded an inhibition of 78%. In turn, `Fc1ccc(CNC23CC4CC(CC(C4)C2)C3)cc1` gave an inhibition of 77%. The figure for `C[C@@H]1[C@@H](/N=C/c2ccc(O)cc2)C[C@H]2C[C@@H]1C2(C)C` is 91%; for `Oc1ccccc1CNC12CC3CC(CC(C3)C1)C2` it is 81%; for `c1cc(CNC23CC4CC(CC(C4)C2)C3)ccn1` it is 6%. For the molecule `C[S+]([O-])c1ccc(CNC23CC4CC(CC(C4)C2)C3)cc1` (stereo unspecified), the inhibition was found to be 2%. `c1cc2cn[nH]c2cc1CNC12CC3CC(CC(C3)C1)C2` gave an inhibition of 79%. Under `CC(=O)c1ccc(CNC23CC4CC(CC(C4)C2)C3)cc1` stands 2%; under `COc1ccc(CNC23CC4CC(CC(C4)C2)C3)c(OC)c1`, 16%; under `O=[N+]([O-])c1ccccc1CNC12CC3CC(CC(C3)C1)C2`, 48%. The figure for `N#Cc1ccc(CNC23CC4CC(CC(C4)C2)C3)cc1` is 36%. Molecule `O=[N+]([O-])c1cc(CNC23CC4CC(CC(C4)C2)C3)ccc1O` showed an inhibition of 66%. Under `COc1ccccc1CNC12CC3CC(CC(C3)C1)C2` stands 22%; under `Oc1ccc(CNC23CC4CC(CC(C4)C2)C3)c(O)c1`, 64%. Turning to `NCc1ccc(CNC23CC4CC(CC(C4)C2)C3)cc1`, the inhibition was found to be 3%. Molecule `Oc1cc(F)ccc1CNC12CC3CC(CC(C3)C1)C2` came in with an inhibition of 87%. The figure for `OC1CCC(CNC23CC4CC(CC(C4)C2)C3)CC1` (racemic) is 16%. `COc1ccc(CNC23CC4CC(CC(C4)C2)C3)cc1` yielded an inhibition of 43%. Under `c1cn(-c2ccc(CNC34CC5CC(CC(C5)C3)C4)cc2)cn1` stands 4%; under `c1cc(-c2nnn[nH]2)ccc1CNC12CC3CC(CC(C3)C1)C2`, 6%.

The molecule `Oc1ccc(CNC23CC4CC(CC(C4)C2)C3)cc1F` had an inhibition of 65%. In turn, `CC(=O)Nc1ccc(CNC23CC4CC(CC(C4)C2)C3)cc1` showed an inhibition of 3%. `COC(=O)[C@H](Cc1cnc[nH]1)NCC12CC3CC(CC(C3)C1)C2` showed an inhibition of 27%. `NC(=O)c1ccc(CNC23CC4CC(CC(C4)C2)C3)cc1` registered an inhibition of 7%. The molecule `COc1ccc(CN(C)C23CC4CC(CC(C4)C2)C3)cc1` registered an inhibition of 34%. The molecule `c1cc(CNC23CC4CC(CC(C4)C2)C3)co1` showed an inhibition of 73%. Under `COc1ccc(CNC23CC4CC(CC(C4)C2)C3)cc1O` stands 46%; under `COc1ccc(CNC23CC4CC(CC(C4)C2)C3)c(O)c1`, 56%; under `COc1cc(CNC23CC4CC(CC(C4)C2)C3)ccc1O`, 76%.

With `c1cc2c(cc1CNC13CC4CC(CC(C4)C1)C3)OCO2`, the inhibition is 54%. Molecule `c1ccc(CNC23CC4CC(CC(C4)C2)C3)cc1` displayed an inhibition of 77%.

`c1nc2cc(CNC34CC5CC(CC(C5)C3)C4)ccc2[nH]1` gave an inhibition of 26%. Under `Oc1cccc(CNC23CC4CC(CC(C4)C2)C3)c1` stands 88%; under `Nc1ccc(CNC23CC4CC(CC(C4)C2)C3)cc1`, 31%; under `Oc1ccc(/C=N/C23CC4CC(CC(C4)C2)C3)cc1`, 81%.

`COc1ccc(COC23CC4CC(CC(C4)C2)C3)cc1` displayed an inhibition of 51%.
